Source: PubChem
The entries come from a sample that favours hits as a whole.
Diaph inh CS – diaphorase inhibitors and chemical oxidizers, primary screen, counter-screen for diaphorase-coupled primary assays, biochemical, uHTS, resorufin fluorescence. diaphorase resazurin-to-resorufin fluorescence, NADH, 16 min; bacterial (C. kluyveri) enzyme, not human. inhibition, % at 20 µM. hit rate 0.69% among 190,000. AID 1217, 2008;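 active = primary screen inhibition at 20 µM above a set limit, cut at about 50% in these data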;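 note: plate controls were DMSO with full reaction for no effect and wells lacking NADH for full effect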
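Test system: bacterial diaphorase enzyme (C. kluyveri); Quantity: 0.14 U/mL diaphorase, enzyme working solution; Times: reaction incubation of 16 min at room temperature; Measured by: fluorescence of resorufin formed from resazurin, Ex 544/Em 590 nm; Benchmarks: positive control minus NADH, DMSO neutral control.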
G6PDH CS – L. mesenteroides G6PDH inhibitors, counter-screen for G6PDH-coupled screening assays, biochemical, Leuconostoc mesenteroides enzyme; Purified L. mesenteroides G6PDH, diaphorase/resazurin coupled fluorescence, 45 min; inhibition, % at 5 µM; glucose-6-phosphate dehydrogenase [Leuconostoc mesenteroides]; hit rate 0.12% among 200,000
Diaphorase act – compounds boosting diaphorase resazurin reduction – biochemical, uHTS, resorufin fluorescence, counter-screen for diaphorase-coupled primary assays, primary screen. AID 1229, 2008. activation factor at 20 µM. hit rate 0.005% among 190,000. Diaphorase/resazurin coupled assay, 16 min; active compounds read high; 1 = vehicle wells, 0 = NADH-free wells;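 active = diaphorase activity raised at least twofold by the compound at 20 µM; inactive = activation factor below 2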
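Measured by – red resorufin fluorescence at 544/590 nm excitation/emission · Test system – Clostridium kluyveri diaphorase, purified enzyme · Incubation – reaction time 16 min, room temperature · Buffer or medium – 50 mM HEPES pH 7.4 with 4.542 mM MgCl2, 0.005% Tween 20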
L major viab – Leishmania major promastigote growth inhibition, primary screen; Leishmania major promastigotes, resazurin fluorescence viability; inhibition, % at 10 µM; hit rate 9% among 200,000; AID 1063, 2008;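 note: promastigotes grown with compound for 44 hours at 28 °C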
Redox H2O2 prof – compounds producing H2O2 with reducing agent – biochemical, NIH compound library profiling, artefact control for MLSCN library redox annotation, primary screen. hit rate 0.03% among 200,000. activation, % at 10 µM. DTT-dependent redox cycling H2O2, phenol red/HRP absorbance; 100% = 100 µM peroxide control, 0% = buffer;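 active = activation of at least 50% relative to the plate's high and low controls in the primary single-dose screen; inactive = activation below 50%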;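 note: compound incubated with DTT at 0.8 mM final as the reducing agent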
PfGluPho inh – PfG6PD enzyme inhibitors, primary screen, biochemical, fluorescence intensity, uHTS | glucose-6-phosphate dehydrogenase-6-phosphogluconolactonase (Plasmodium falciparum 3D7) | PfGluPho enzyme, NADPH resazurin-diaphorase fluorescence | inhibition, % at 20 µM | hit rate 0.78% among 350,000 | AID 504690, 2011;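 active = inhibition reaching at least a set limit at 20 µM in the primary screen, cut at about 59% in these data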;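 note: 0% = DMSO wells with substrate and 100% = DMSO wells lacking glucose-6-phosphate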
* hit, by the source's call; x = not tested or not shown. Cut-off read from the data, not from the text of the source, unless noted: active = inhibition above about 50%; inactive = the rest.

SMILES	Diaph inh CS	G6PDH CS	Diaphorase act	L major viab	Redox H2O2 prof	PfGluPho inh
N#Cc1ccc(CN2CCN(C(=O)CC(NC(=O)c3ccccc3)c3ccccc3)CC2)cc1 (stereo not given)	x	x	x	x	x	-2
CCOC(=O)N1CCC(Nc2cccc(SC)c2)CC1	22	6	0.8	96*	2	14
O=C(Nc1ccc(OC(F)(F)F)cc1)c1cc(S(=O)(=O)N2CCCCC2)ccc1N1CCOCC1	x	x	x	x	x	19
O=C(NCc1ccccc1)c1ccc(Cl)cc1	x	x	x	x	x	3
O=C(N/N=C/c1ccc(OCc2ccc(F)cc2)cc1)c1ccccc1	-26	-4	1.3	-4	1	6
CC(=O)c1c(N2CCCCC2)nc(=S)n(-c2ccccc2)c1C	46	-4	0.5	7	0	5
Cc1ccc(S(=O)(=O)Cc2ccc(C(=O)N3CCN(Cc4ccccc4)CC3)o2)cc1	27	23	0.7	99*	-1	x
COCCNC(=O)CCn1c(=O)oc2ccccc21	8	2	0.9	70*	-4	-12
Fc1ccc(-c2noc(C3CCN(Cc4cccnc4)CC3)n2)cc1	13	8	0.9	94*	-1	-1
CCN(CC)C(=O)C1=C(C)N(CCCN2CCCC2=O)C(=O)C(CC(=O)NCCN2CCOCC2)C1 (stereo not given)	x	x	x	x	x	-12
Cc1cccc(OCCN2CSC(=S)N(C)C2)c1	16	0	0.8	100*	-1	5
CC(C)NCC(=O)Nc1c2c(nc3ccccc13)CCC2	x	x	x	x	x	-8
CCN1CCCC1CNC(=O)C1CCN(C(=O)c2cc3sccc3n2Cc2ccc(F)cc2)CC1 (stereo not given)	-8	9	1.1	90*	0	-11
CSc1ncc(CN2CCN(CCC(C)C)C(CCO)C2)cn1 (stereo not given)	17	10	0.8	1	-1	-1
O=C(c1ccc(Br)cc1)N1CCCC(c2nc(-c3cccs3)no2)C1 (stereo not given)	16	7	0.8	67*	-1	4
Cc1ccc2nc(/C(C#N)=C\c3cc(C)n(-c4cccc([N+](=O)[O-])c4)c3C)[nH]c2c1	20	3	0.8	85*	1	-3
CC(C)(C)OC(=O)C[C@H]1C/C=C\C[C@H](CC(=O)N(CCO)Cc2ccccc2)C(=O)N2CCC[C@H]2COC1=O	x	x	x	x	x	5
CCN(CC)S(=O)(=O)c1cc(NC(=O)C2=COCCO2)ccc1Cl	x	x	x	x	x	-2
Cc1ccc(NC(=O)/C(=C/c2cccc(Br)c2)NC(=O)c2ccco2)cc1	18	0	0.8	90*	0	18
CC(C)(c1ccc(O)cc1)c1ccc(O)c(C(=O)O)c1	x	x	x	x	x	-36
CC1CN(C(=O)CCNC(=O)c2ccc(Br)cc2)CC(C)O1 (stereo not given)	x	x	x	x	x	-9
O=C(Nc1ccccc1)c1ccc2snnc2c1	7	-2	0.9	77*	0	2
CCc1ccc2c(c1)C1(C(=O)N2)N2CCCC2C(C(=O)c2ccc3ccccc3c2)C12C(=O)Nc1ccccc12 (stereo not given)	27	-11	0.7	79*	1	29
CCSc1nc2sc3c(c2c(=O)n1C1CCCCC1)CCN(C)C3	39	4	0.6	x	x	10
CC1CCN(C(=O)C2CCC(C)(C(=O)O)C2(C)C)CC1 (stereo not given)	0	3	1	-4	0	-2
SMILES	Diaph inh CS	G6PDH CS	Diaphorase act	L major viab	Redox H2O2 prof	PfGluPho inh
Cc1c(C(=O)Nc2cccc(Cl)c2)c2ccccn2c1CCc1ccncc1	4	-28	1	75*	0	32
COc1cc(/C=C(/NC(=O)c2ccccc2)C(=O)N2CCOCC2)c([N+](=O)[O-])cc1OC	x	x	x	x	x	2
CCN(CC)c1ccc(/C=C/C(=O)c2ccc(Br)cc2)cc1	4	-32	1	-4	3	36
CCOC(=O)C1CCN(C(=O)Nc2ccc3c(c2)nc(C)n3C)CC1	8	13	0.9	-2	0	-15
COc1ccc(NC(=O)CC2Nc3cccc4cccc(c34)NC2=O)cc1 (stereo not given)	75*	23	0.2	10	1	26
COc1c(F)c(F)c(C(=O)Nc2ccccc2N2CCN(C(C)=O)CC2)c(F)c1F	8	1	0.9	-3	1	-4
Cc1nnc2n(Cc3ccccc3)c(=O)c3c4c(sc3n12)COC(C(C)C)C4 (stereo not given)	7	7	0.9	55*	2	2
O=C(CN(C(=O)CNC(=O)c1ccco1)c1cccc(F)c1)NC1CCCCC1	x	x	x	x	x	1
Cc1ccn2c(Cc3ccccc3)c(-c3ccccc3)nc2c1	x	x	x	x	x	12
COc1ccc(N2CCN(C(=O)c3ccc(CS(=O)(=O)c4ccc(OC)cc4)o3)CC2)cc1	19	14	0.8	81*	0	14
N#C/C(=C/c1ccc(O)c(O)c1)c1nc2ccccc2[nH]1	x	x	x	x	x	-10
c1ccc2c(c1)OCCOCCOCCOCCOCCOc1ccccc1OCCOCCOCCO2	6	-6	0.9	100*	0	-3
COCCn1c(-c2ccc(OC)cc2)nc2ccccc21	3	0	1	56*	0	10
NC(N)=N/N=C(\N=Nc1ccccc1)c1ccc(Cl)cc1	x	x	x	x	x	11
CC1CCCCN1CCCNC(=O)c1ccc2c(=O)n(CCc3ccccc3)c(=O)[nH]c2c1 (stereo not given)	17	-3	0.8	24	0	6
O=C(N/N=C/c1ccc([N+](=O)[O-])o1)C(O)c1ccccc1 (stereo not given)	x	x	x	x	x	3
c1ccc(COc2cccc(CN3CCN(c4ccccn4)CC3)c2)cc1	13	3	0.9	79*	0	9
Cc1cc(NC(=O)c2cccc(Cl)c2)n[nH]1	x	x	x	x	x	21
O=C(Nc1ccc(F)cc1)Nc1nnc(Cc2ccccc2F)s1	x	x	x	x	x	14
Cc1ccc(OCc2cc(C(=O)NCc3cn4ccccc4n3)no2)cc1C	x	x	x	x	x	7
CCCNC(=O)NC(=O)COC(=O)c1cccc(NS(=O)(=O)c2ccc(F)c(F)c2)c1	-4	16	1	55*	-1	-20
CC1(C2CC2)NC(=O)N(CC(=O)Nc2ccc(OC(F)F)cc2)C1=O (stereo not given)	x	x	x	x	x	10
